Assay results taken from ChEMBL document CHEMBL5214961, “Novel Allosteric Inhibitor-Derived AKT Proteolysis Targeting Chimeras (PROTACs) Enable Potent and Selective AKT Degradation in KRAS/BRAF Mutant Cells” (J Med Chem, 2022).
Blank lines part the entries; values can stand above or below the molecule they belong to. Calls of active or inactive are those of the source. The rule behind the calls is not given here.

Tests used:
SW-620 [1] = test: Antiproliferative activity against human SW620 cells harboring KRAS mutant assessed as inhibition of cell growth incubated for 5 days by IncuCyte live-cell imaging analysis; format: functional, cell-based; details: SW-620, 120 h
[2] = target: T1, RAC-beta serine/threonine-protein kinase (Homo sapiens, UniProt P31751); test: Inhibition of AKT2 (unknown origin) preincubated for 20 mins followed by [33P]-ATP addition measured after 120 mins by hotspot kinase assay
T1 sequence (P31751 whole entry): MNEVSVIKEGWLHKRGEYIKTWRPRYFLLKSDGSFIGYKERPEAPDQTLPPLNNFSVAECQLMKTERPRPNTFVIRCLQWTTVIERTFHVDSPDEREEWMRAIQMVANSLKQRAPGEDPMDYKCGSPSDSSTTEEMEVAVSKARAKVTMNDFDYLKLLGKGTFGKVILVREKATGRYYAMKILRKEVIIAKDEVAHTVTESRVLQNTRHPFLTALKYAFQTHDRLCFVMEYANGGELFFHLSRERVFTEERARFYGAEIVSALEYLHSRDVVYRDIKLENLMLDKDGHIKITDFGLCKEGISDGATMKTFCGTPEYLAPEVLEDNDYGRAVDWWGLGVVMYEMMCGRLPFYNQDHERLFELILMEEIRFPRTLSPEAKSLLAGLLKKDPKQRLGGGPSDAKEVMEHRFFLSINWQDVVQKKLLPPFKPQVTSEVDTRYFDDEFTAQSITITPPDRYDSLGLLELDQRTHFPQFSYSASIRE

[3] = target: RAC-gamma serine/threonine-protein kinase (Homo sapiens, UniProt Q9Y243); test: Inhibition of AKT3 (unknown origin) preincubated for 20 mins followed by [33P]-ATP addition measured after 120 mins by hotspot kinase assay
RAC-gamma serine/threonine-protein kinase, sequence (Q9Y243 whole entry): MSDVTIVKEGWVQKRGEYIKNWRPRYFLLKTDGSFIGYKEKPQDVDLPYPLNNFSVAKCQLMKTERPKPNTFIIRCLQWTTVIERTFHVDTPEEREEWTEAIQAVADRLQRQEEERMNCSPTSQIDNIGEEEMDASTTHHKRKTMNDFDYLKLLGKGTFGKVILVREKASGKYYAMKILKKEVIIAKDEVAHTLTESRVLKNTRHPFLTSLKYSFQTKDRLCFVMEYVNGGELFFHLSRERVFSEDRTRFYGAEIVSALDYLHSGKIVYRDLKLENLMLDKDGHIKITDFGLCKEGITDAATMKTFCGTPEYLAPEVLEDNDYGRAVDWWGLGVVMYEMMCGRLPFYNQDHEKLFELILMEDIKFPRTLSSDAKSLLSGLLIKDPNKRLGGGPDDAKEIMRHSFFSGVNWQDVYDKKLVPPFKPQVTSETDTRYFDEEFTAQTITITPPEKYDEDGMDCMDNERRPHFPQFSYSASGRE

[4] = target: T2, RAC-alpha serine/threonine-protein kinase (Homo sapiens, UniProt P31749); test: Inhibition of AKT1 (unknown origin) preincubated for 20 mins followed by [33P]-ATP addition measured after 120 mins by hotspot kinase assay
Target sequence in this assay (P31749 whole entry): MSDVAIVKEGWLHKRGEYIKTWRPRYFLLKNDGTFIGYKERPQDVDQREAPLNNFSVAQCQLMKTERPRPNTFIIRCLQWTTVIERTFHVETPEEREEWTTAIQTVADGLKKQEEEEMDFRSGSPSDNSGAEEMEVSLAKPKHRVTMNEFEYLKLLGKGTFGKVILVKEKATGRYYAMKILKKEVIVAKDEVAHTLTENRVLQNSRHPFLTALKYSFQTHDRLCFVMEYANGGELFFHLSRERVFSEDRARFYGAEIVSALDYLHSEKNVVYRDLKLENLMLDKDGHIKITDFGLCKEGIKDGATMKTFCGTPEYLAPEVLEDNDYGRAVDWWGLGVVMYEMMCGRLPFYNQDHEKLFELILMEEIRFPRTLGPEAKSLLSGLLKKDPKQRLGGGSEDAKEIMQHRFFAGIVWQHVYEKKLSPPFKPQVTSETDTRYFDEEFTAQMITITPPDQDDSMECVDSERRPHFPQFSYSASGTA

PC-3 = test: Inhibition of colony formation in human PC-3 cells at 0.1 to 10 uM incubated for 2 weeks with media replacement for every 2 days by crystal violet staining based analysis; format: functional, cell-based; details: dose 0.1-10 µM
Summary of the method: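 PC3 cells kept 14 days with compound; compound-containing medium replenished every two days. Viable cells stained with 0.5% crystal violet.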

[5] = target: von Hippel-Lindau disease tumor suppressor/RAC-alpha serine/threonine-protein kinase (Homo sapiens) (UniProt P31749+P40337); test: Protac activity at VHL/AKT in human PC-3 cells assessed as reduction in total Akt level at 1 uM incubated for 24 hrs by Western blot analysis; format: cell-based
von Hippel-Lindau disease tumor suppressor/RAC-alpha serine/threonine-protein kinase (Homo sapiens), sequence (P31749 whole entry, looked up): as the sequence (P31749 whole entry) above
von Hippel-Lindau disease tumor suppressor/RAC-alpha serine/threonine-protein kinase (Homo sapiens), sequence (P40337 whole entry, looked up): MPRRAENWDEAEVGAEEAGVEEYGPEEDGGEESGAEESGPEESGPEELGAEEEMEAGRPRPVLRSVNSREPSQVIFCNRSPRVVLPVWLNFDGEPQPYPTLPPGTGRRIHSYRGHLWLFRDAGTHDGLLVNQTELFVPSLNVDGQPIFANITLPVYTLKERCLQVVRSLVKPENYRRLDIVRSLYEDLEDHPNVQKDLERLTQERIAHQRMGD
Summary of the method: (§1)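 Cells grown in DMEM with 10% FBS at 37 °C, 5% CO2, then exposed to compound at 1 μM for 24 h. Lysates made in 2X urea/SDS sample buffer, run on 4–12% Bis-Tris gels, transferred to PVDF, probed for total AKT overnight at 4 °C; HRP/chemiluminescence detection with β-actin as loading control.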

[6] = target: T2, RAC-alpha serine/threonine-protein kinase; test: Induction of AKT degradation in MS21-resistant human PANC-1 cells harboring […] mutant assessed as reduction in total AKT level incubated for 24 hrs by Western blot analysis; format: cell-based; details: dose 0.01-10 µM, DDE = dose-dependent effect
Summary of the method: (§2)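 Dose-response in DMEM/10% FBS culture: compound at the indicated concentrations, up to 10 μM, for 24 h. Total AKT read by western blot of urea/SDS lysates with β-actin loading control; in SW620 a DC50 was fitted from the concentration-response blot data.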
Target sequence in this assay (P31749 whole entry): as the sequence (P31749 whole entry) above

[7] = target: T2, RAC-alpha serine/threonine-protein kinase; test: Induction of AKT degradation in MS21-resistant human PANC-1 cells harboring […] mutant assessed as reduction in total AKT level at 100 nM incubated for 24 hrs by Western blot analysis relative to control; format: cell-based; design: scale not given: the % may be the effect or the level left; summary of the method: as §2
Target sequence in this assay (P31749 whole entry): as above

[8] = target: T2, RAC-alpha serine/threonine-protein kinase; test: Induction of AKT degradation in MS-21 resistant human MIA PaCa-2 cells harboring KRAS-mutant assessed as reduction in total Akt level at 1 uM incubated for 24 hrs by Western blot analysis; format: cell-based
Target sequence in this assay (P31749 whole entry): as above

[9] = target: T2, RAC-alpha serine/threonine-protein kinase; test: Induction of AKT degradation in MS21-resistant human SW620 cells harboring KRAS/BRAF mutant assessed as reduction in total AKT level incubated for 24 hrs by Western blot analysis; format: cell-based; summary of the method: as §2
Target sequence in this assay (P31749 whole entry, looked up, stated change not applied): as the sequence (P31749 whole entry) above

[10] = target: T2, RAC-alpha serine/threonine-protein kinase; test: Induction of AKT degradation in MS21-resistant human PANC-1 cells harboring […] mutant assessed as reduction in total AKT level at 1 uM incubated for 24 hrs by Western blot analysis; format: cell-based; summary of the method: as §1
Target sequence in this assay (P31749 whole entry): as above

[11] = Tmax in Swiss albino mouse at 75 mg/kg, ip administered as single dose and measured for 12 hrs by LC-MS/MS analysis; format: ADME, organism-based; details: in vivo
Summary of the method: (§3)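 Single IP dose of 75 mg/kg to male Swiss albino mice (six dosed); compound as HCl salt in 5% v/v NMP, 5% v/v Solutol HS-15, 90% v/v normal saline. About 60 μL plasma taken from three mice at 0.5, 1, 2, 4, 8 and 12 h; LC-MS/MS quantitation (LLOQ 1.02 ng/mL); values are means of 3 mice.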

[12] = target: T2, RAC-alpha serine/threonine-protein kinase; test: Induction of AKT1 degradation in human SW620 cells at 0.01 to 10 uM incubated for 24 hrs by Western blot analysis; format: cell-based; details: dose 0.01-10 µM
Target sequence in this assay (P31749 whole entry): as above

[13] = target: T2, RAC-alpha serine/threonine-protein kinase; test: Induction of AKT degradation in MS-21 resistant human SW620 cells harboring KRAS-mutant assessed as reduction in total Akt level at 1 uM incubated for 24 hrs by Western blot analysis; format: cell-based; summary of the method: as §1
[14] = target: T2, RAC-alpha serine/threonine-protein kinase; test: Induction of AKT degradation in MS21-resistant human SK-MEL-239 cells harboring BRAF mutant assessed as reduction in total AKT level at 1 uM incubated for 24 hrs by Western blot analysis; format: cell-based; summary of the method: as §1
[15] = Cmax in Swiss albino mouse at 75 mg/kg, ip administered as single dose and measured for 12 hrs by LC-MS/MS analysis; format: ADME, organism-based; design: dose 75 mg/kg, time 12 hrs, route ip; details: in vivo; summary of the method: as §3
[16] = Toxicity in Swiss albino mouse assessed as clinical signs at 75 mg/kg, ip administered as single dose and measured for 12 hrs; format: organism-based; details: in vivo
Summary of the method: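 Male Swiss albino mice given a single 75 mg/kg IP dose in 5% NMP/5% Solutol HS-15/90% saline; watched for clinical signs across a 12 h pharmacokinetic sampling period.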

[17] = target: T1, RAC-beta serine/threonine-protein kinase; test: Induction of AKT2 degradation in human SW620 cells at 0.01 to 10 uM incubated for 24 hrs by Western blot analysis; format: cell-based; details: dose 0.01-10 µM
[18] = target: T2, RAC-alpha serine/threonine-protein kinase; test: Induction of AKT degradation in MS21-resistant human SW620 cells harboring KRAS/BRAF mutant assessed as reduction in total AKT level at 100 nM incubated for 24 hrs by Western blot analysis relative to control; format: cell-based; design: scale not given: the % may be the effect or the level left; summary of the method: as §2
[19] = Plasma concentration in Swiss albino mouse at 75 mg/kg, ip administered as single dose and measured for 12 hrs by LC-MS/MS analysis; format: ADME, organism-based; summary of the method: as §3
[20] = target: Proline-rich AKT1 substrate 1 (Homo sapiens) (UniProt Q96B36); test: Inhibition of PRAS40 phosphorylation in human SW620 cells at 1 uM measured after 18 hrs by TMT-MS analysis; format: cell-based
[21] = target: T2, RAC-alpha serine/threonine-protein kinase; test: Induction of AKT degradation in MS21-resistant human SW620 cells harboring KRAS/BRAF mutant assessed as reduction in total AKT level at 1 uM measured after 12 hrs by Western blot analysis relative to control; format: cell-based; design: scale not given: the % may be the effect or the level left
Summary of the method: (§4)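 SW620 time course: cells given 1 μM compound, with lysates harvested at several time points up to 24 h. Total AKT probed by western blot with β-actin as loading control.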

[22] = target: T2, RAC-alpha serine/threonine-protein kinase; test: Induction of AKT degradation in MS21-resistant human SW620 cells harboring KRAS/BRAF mutant assessed as reduction in total AKT level at 1 uM by Western blot analysis; format: cell-based; details: time 1-24 hrs, TDE = time-dependent effect; summary of the method: as §4
SW-620 [23] = test: Induction of apoptosis in human SW620 cells harboring KRAS mutant assessed as cell death at 5 uM measured upto 72 hrs; format: functional, cell-based
Summary of the method: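 SW620 cells given 5 μM compound or DMSO; percent cell death followed with DRAQ7 at 0, 24, 36, 48 and 72 h. Standard errors taken from three independent experiments.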

[24] = target: T1, RAC-beta serine/threonine-protein kinase; test: Induction of AKT2 degradation in human SW620 cells assessed as reduction in total AKT level at 1 uM measured after 18 hrs by TMT-MS analysis; format: cell-based
Summary of the method: (§5)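 SW620 cells treated at 1 μM for 18 h, two biological replicates per condition. Lysates in 8 M urea were reduced with DTT, alkylated with iodoacetamide, digested with trypsin, labeled with TMT, split into 22 fractions and analyzed by nanoLC-MS/MS on a Q-Exactive HF-X. Output is log2 fold change against p value.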

[25] = target: T2, RAC-alpha serine/threonine-protein kinase; test: Induction of AKT degradation in MS21-resistant human COLO 205 cells harboring BRAF mutant assessed as reduction in total AKT level at 1 uM incubated for 24 hrs by Western blot analysis; format: cell-based; summary of the method: as §1
[26] = target: T2, RAC-alpha serine/threonine-protein kinase; test: Induction of AKT degradation in human SW620 cells assessed as reduction in total AKT level at 1 uM measured after 18 hrs by TMT-MS analysis; format: cell-based; summary of the method: as §5
[27] = target: T2, RAC-alpha serine/threonine-protein kinase; test: Induction of AKT degradation in MS21-resistant human HT-29 cells harboring BRAF/PI3KA mutant assessed as reduction in total AKT level at 1 uM incubated for 24 hrs by Western blot analysis; format: cell-based; summary of the method: as §1

- IC50 (SW-620 [1]): > 10 µM
- IC50 [2]: 0.558 µM
- IC50 [3]: 1.8 µM
- IC50 [4]: 1.2 µM
Compound: Cc1ncsc1-c1ccc([C@H](C)NC(=O)[C@H]2C[C@H](OCc3ccccc3)CN2C(=O)[C@@H](NC(=O)CCCCCCCCCCNC(=O)CCc2cccc(-c3ccc4nc(-c5cccnc5N)n(-c5ccc(C6(N)CCC6)cc5)c4n3)c2)C(C)(C)C)cc1

- Activity [5]: Active
Compound: Cc1ncsc1-c1ccc(CNC(=O)[C@@H]2C[C@@H](O)CN2C(=O)[C@@H](NC(=O)CCCCCCCCCCNC(=O)CCc2cccc(-c3ccc4nc(-c5cccnc5N)n(-c5ccc(C6(N)CCC6)cc5)c4n3)c2)C(C)(C)C)cc1
- inhibition (PC-3): Active

- IC50 [2]: 0.086 µM
- IC50 [3]: 0.407 µM
- IC50 [4]: 0.684 µM
Compound: Cc1ncsc1-c1ccc([C@H](C)NC(=O)[C@H]2C[C@H](O)CN2C(=O)[C@@H](NC(=O)CCCCCCCCCCNC(=O)CCc2cccc(-c3ccc4nc(-c5cccnc5N)n(-c5ccc(C6(N)CCC6)cc5)c4n3)c2)C(C)(C)C)cc1

- Activity [6]: Dde
- GI50 (SW-620 [1]; time 5 day): 3.1 µM
- Activity [7]: 100%
- Activity [8]: Active
- EC50 [9]: 0.023 µM
- Activity [10]: Active
- Tmax [11]: 30 min
- Activity [12]: Active
- Activity [13]: Active
- Activity [14]: Active
- Cmax [15]: 1000 nM
- Activity [17]: Active
- Activity [18]: 100%
- concentration at 12 h [19]: > 100 nM
- inhibition [20]: Active
- Activity [21]: 100%
- IC50 [2]: 0.09 µM
- Activity [22]: Tde
- Activity [24]: Active
- Activity [25]: Active
- Activity [26]: Active
- IC50 [3]: 0.544 µM
- IC50 [4]: 0.798 µM
- Activity [27]: Active
Compound: Cc1ncsc1-c1ccc([C@H](C)NC(=O)[C@@H]2C[C@@H](O)CN2C(=O)[C@@H](NC(=O)CCCCCCCCCCNC(=O)CCc2cccc(-c3ccc4nc(-c5cccnc5N)n(-c5ccc(C6(N)CCC6)cc5)c4n3)c2)C(C)(C)C)cc1
- inhibition (PC-3): Active
- Activity [16]: Non-Toxic
- Activity (SW-620 [23]): Active
